Source: PubChem BioAssay
Hits are enriched below; roughly 0.55% of the tested compounds scored in any of these assays.
p97 inhibitor: blocks human p97 ATPase activity; P55072; recombinant p97 ATPase, Kinase-Glo ATP luminescence, 3 h; inhibition, % at 8 µM; 220,000 tested, 0.42% active; AID 1481; in the data active means inhibition above about 15%;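 further: 0% = DMSO vehicle and 100% = wells lacking enzyme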
ABCG2 inh: inhibitors of human ABCG2 transporter, ABCB1 counter-screen; Q9UNQ0; IgMXP3 cells, JC-1 efflux, flow cytometry; inhibition, % at 6.6 µM; 190,000 tested, 0.1% active;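 active means inhibition above 80%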;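 further: 0% = DMSO and 100% = nicardipine control wells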
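Test system: IgMXP3 (ABCG2) plus far-red-tagged CCRF-Adr (ABCB1) cells. Reagent: JC-1 dye as substrate. Timing: 10 min exposure at 25 °C with rotation, no wash. Measured by: flow cytometric JC-1 green MFI at 530 nm. Read-out: percent efflux inhibition, scaled nicardipine 100% to DMSO 0%. Control set: nicardipine and DMSO wells.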
ABCB6 inh MLPCN: blocks the human ABCB6 transporter. Q9NP58. K562-ABCB6 porphyrin accumulation, flow cytometry, 1 h; active compounds read low. fluorescence ratio to DMSO, % at 10 µM. 360,000 tested, 0.19% active;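 active means fluorescence ratio to DMSO below 75%, the collection mean minus 3 SD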;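 further: signal is porphyrin accumulated inside mitochondria; 100% equals median channel fluorescence of DMSO control wells; lower ratio means ABCB6 inhibition with less porphyrin fluorescence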
Rad51 HR inh: blocks human Rad51 in homologous recombination; Q06609; hRad51 DNA strand exchange, fluorescence dequenching; inhibition, % at 10 µM; 200,000 tested, 0.085% active; AID 1385;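 active means inhibition above 40% at the single screening dose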;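 further: 0% = DMSO control wells and 100% = blanks with heterologous ssDNA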
Target sequence (Q06609 whole entry, looked up): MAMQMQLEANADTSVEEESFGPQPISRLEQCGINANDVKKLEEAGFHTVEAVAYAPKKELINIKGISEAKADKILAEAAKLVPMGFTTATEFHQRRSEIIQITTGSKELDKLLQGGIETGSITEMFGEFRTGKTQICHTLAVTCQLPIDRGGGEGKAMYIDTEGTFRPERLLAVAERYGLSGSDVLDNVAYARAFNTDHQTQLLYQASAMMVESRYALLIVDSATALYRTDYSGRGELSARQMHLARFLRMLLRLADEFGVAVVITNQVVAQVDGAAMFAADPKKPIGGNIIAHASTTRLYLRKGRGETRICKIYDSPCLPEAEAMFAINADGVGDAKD
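Test system: preformed human Rad51 ssDNA filaments; also added: Donor/quencher-labelled 47-bp dsDNA substrate; doses: 10 µM final, single point; times: 37 °C 15-min filament assembly, 30-min compound preincubation, 15-min exchange; detection: FRET fluorescence dequenching, excitation 485 nm, emission 520 nm; read-out basis: Fluorescence-based percent inhibition, control- and blank-normalised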
ABCB1 block: blocks JC-1 efflux by human ABCB1 transporter; P08183; CCRF-Adr cells, flow cytometry; inhibition, % at 6.6 µM; 190,000 tested, 0.067% active; in the data active means inhibition above about 40%;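 further: 0% = vehicle and 100% = reference inhibitor; higher value means more JC-1 retained so stronger ABCB1 efflux block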
HSV replic up: increases HSV replication in cells; AID 1956; maximum fold increase; 220,000 tested, 0.005% active; HSV replication augmentation in cells, fold increase; in the data active means maximum fold increase above about 1.5; tested in PC3 cells
ABCB6 blocker 1: inhibitors of human ABC transporter ABCB6; shares compounds with ABCB6 inh MLPCN; K562-ABCB6 porphyrin accumulation, flow cytometry, 1 h; active compounds read low; ratio response (% of DMSO), % at 10 µM; 700 tested, under 10 active; AID 602430;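 active means repeat-averaged ratio response below 75% of DMSO, the collection mean minus 3 SD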;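 further: median porphyrin fluorescence at 575 nm with 488 nm excitation from mitochondria; lower ratio means less porphyrin signal so ABCB6 inhibition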
* marks the source's active call; other numbers are inactive results; i = inactive; . = not tested or not shown.

SMILES | p97 inhibitor | ABCG2 inh | ABCB6 inh MLPCN | Rad51 HR inh | ABCB1 block | HSV replic up | ABCB6 blocker 1
Cc1ccc(O)c(NC2=C(Cl)C(=O)N(Cc3ccccc3)C2=O)c1 | 5 | -1 | 74* | -23 | 0 | i | 107
CC(OC(=O)c1ccc(=O)n(Cc2ccccc2)n1)C(=O)Nc1cccc(Cl)c1 (centres undefined) | . | . | 68* | . | . | . | 101
O=C(C1CCCCC1)N1CCC(c2nc3c(nnn3Cc3c(F)cccc3Cl)c(=O)[nH]2)CC1 | 0 | 15 | 104 | -4 | 2 | i | 101
Cc1nn(Cc2c(F)c(F)c(F)c(F)c2F)c(C)c1NC(=O)c1c(-c2ccccc2)nn(-c2ccccc2)c1C | -4 | 4 | 38* | -1 | 1 | i | 98
COc1ccc(CN(CCCN2CCOCC2)C(=O)Nc2ccccc2)cc1OC | 2 | 3 | 68* | -2 | 1 | i | 98
Cc1ccccc1C(=O)NC(=S)Nc1ccccc1C(=O)O | 3 | 1 | 98 | -5 | 0 | i | .
Cc1cccc(/C=C2\Sc3ccc(C(=O)N4CCC(C)CC4)cc3N(C)C2=O)c1 | . | . | 13* | . | . | . | 102
COc1ccc(OC)c(C(C)NC(=O)Nc2ccccc2)c1 (centres undefined) | 2 | 6 | 72* | 11 | 0 | i | 101
Cc1cc(C)cc(Cn2cc(CN3CC(N4CCN(Cc5ccccc5F)CC4)CS3(=O)=O)nn2)c1 (centres undefined) | . | . | 93 | . | . | . | .
COC(=O)c1ccccc1NC(=O)c1noc2c1CC(C(C)(C)C)CC2 (centres undefined) | 4 | 12 | 69* | 8 | 1 | i | 100
O=C(NC(=S)Nc1cccc(O)c1)C12CC3CC(CC(C3)C1)C2 | . | . | 95 | . | . | . | .
COc1ccc2nc(SCC(=O)Nc3c(C)cccc3C)[nH]c2c1 | 4 | 4 | 74* | -5 | 1 | i | 98
CC1CCCCC1NC(=O)c1cc2c(s1)CS(=O)(=O)C2 (centres undefined) | 5 | 9 | 71* | -2 | 1 | i | 98
O=c1oc(-c2ccc(O)c(O)c2)cc2cccc(O)c12 | . | . | 92 | . | . | . | .
CC(=O)NCCc1nc(-c2ccc(Cl)cc2)no1 | . | . | 94 | -6 | . | i | .
CCCCCn1c(N)c(C#N)c2nc3ccccc3nc21 | 0 | 21 | 111 | 1 | 2 | i | .
CC1=C(C(=O)N2CCCCCC2)CC(CC(=O)NCCc2ccccn2)C(=O)N1CCC1=CCCCC1 (centres undefined) | . | . | 102 | . | . | . | .
O=C(Nc1ccc(F)c(Cl)c1)C1Cc2c(-c3cccc(F)c3)ccnc2O1 (centres undefined) | . | . | 72* | . | . | . | 101
CC(=O)Nc1ccc(-c2ccnc3c2CC(C(=O)Nc2cccc(OC(F)(F)F)c2)O3)cc1 (centres undefined) | . | . | 74* | . | . | . | 102
COc1cc(C)ccc1S(=O)(=O)NC(=O)Cn1nnc(COc2ccc3c(c2)CCCC3)c1C | . | . | 105 | . | . | . | .
COc1cccc(CN2CCNC(=O)C2CC(=O)NCc2cn3ccccc3n2)c1OC (centres undefined) | 0 | 5 | 73* | 14 | 1 | i | 97
COc1ccc(N(CC(=O)Nc2c(C)n(C)n(-c3ccccc3)c2=O)S(=O)(=O)c2ccc(C)cc2)cc1 | 5 | 0 | 72* | -1 | 0 | i | 100
Cc1ccc(C)c(OCc2ccc(C(=O)N3N=C(C(F)F)CC3(O)C(F)F)o2)c1 (centres undefined) | -2 | 11 | 63* | 6 | 0 | i | 95
COc1ccc(NC(=O)c2cccc(S(=O)(=O)N3CCCCC3)c2)c(OC)c1 | . | . | 13* | . | . | . | 98
CCCCCCC(=O)N1CCC(c2nc3c(nnn3Cc3ccccc3Cl)c(=O)[nH]2)CC1 | -3 | 5 | 93 | 1 | 2 | i | 101
SMILES | p97 inhibitor | ABCG2 inh | ABCB6 inh MLPCN | Rad51 HR inh | ABCB1 block | HSV replic up | ABCB6 blocker 1
S=C(Nc1cccnc1)Nc1cccc2cnccc12 | 9 | 23 | 94 | 3 | 0 | i | .
O=C(NCc1ccco1)c1c2c(nc3ccccc13)CCC2 | 5 | 1 | 74* | . | 0 | . | 101
CC(C)(C)c1ccc(-c2noc(CCC(=O)NCC3CCCO3)n2)cc1 (centres undefined) | -2 | 9 | 62* | -7 | 2 | i | 99
N#Cc1c2n(c3c(=O)n(Cc4ccccc4)cnc13)CCCC2 | 2 | 3 | 55* | . | 1 | i | 100
CN(C)c1ccc(CNC(=O)C2(C)Cc3c(-c4cccc(C(N)=O)c4)ccnc3O2)cc1 (centres undefined) | . | . | 98 | . | . | . | .
Cc1cc(NC(=O)CSc2nnnn2-c2ccc(C)c(C)c2)no1 | 2 | 2 | 96 | 14 | 0 | i | .
COc1ccc(NC(=O)CN2CCC(NC(=O)C3CCCCC3)CC2)cc1 | 3 | 2 | 68* | -2 | 0 | i | 98
COc1ccccc1NC(=O)c1sc2nc3n(c(=O)c2c1C)CCC3 | . | . | 101 | . | . | . | .
Fc1ccc(NC(=S)Nc2cccc3cnccc23)cc1 | 6 | 3 | 100 | -1 | 0 | i | .
Cc1cc(C)cc(N(C(=O)c2csnn2)C(C(=O)NC2CCCC2)c2cccnc2)c1 (centres undefined) | . | . | 74* | . | . | . | 100
COc1ccc(OC)c(Nc2ncnc3c2cnn3-c2ccccc2)c1 | -8 | 8 | 71* | -2 | 0 | i | 101
COC(=O)c1ccc(NC(=O)c2nc(S(=O)(=O)Cc3cccc(C)c3)ncc2Cl)cc1 | . | . | 41* | . | . | . | 91
CC(C)CC(=O)OCC(=O)Nc1ccccc1Sc1ccccc1 | -3 | 4 | 74* | 6 | 0 | i | 99
Cc1cc(C(=O)NCCN2CCOCC2)c2ccccc2n1 | . | . | 74* | . | . | . | 103
O=C(OC1CC2CC1[C@H]1CCCCN1C2=O)N1CCN(C(=O)c2ccccc2)CC1 (some centres undefined) | . | . | 99 | . | . | . | .
Cc1ccc2oc(-c3ccccc3C(=O)O)cc(=O)c2c1 | 4 | 6 | 90 | -1 | 1 | i | .
C#CCOCCOCCOCCNc1nc(N2CCN(C(=O)C(Cc3ccc(O)cc3)n3cc(C(N)CC(C)C)nn3)CC2)nc(N2CCN(C(=O)C(Cc3cc4ccccc4[nH]3)n3cc(C(N)C(C)CC)nn3)CC2)n1 (centres undefined) | 14 | -1 | . | . | 0 | . | .
Cc1ccc(S(=O)(=O)N2C[C@H]3[C@H]4C(=O)N(c5ccccc5)C(=O)[C@H]4C[C@H](OC(=O)NCc4ccccc4F)[C@@]3(O)C2)cc1 | . | . | 94 | . | . | . | .
COc1cccc(CNCCO)c1OCc1ccc(Cl)cc1 | -4 | 4 | 74* | 28 | 1 | i | 97
O=C(N/N=C/c1cccs1)c1cc(-c2ccc3ccccc3c2)n[nH]1 | 5 | -2 | 100 | -12 | -1 | i | .
COc1ccc(CN2C(=O)C(CC(=O)NC3CC3)CC(C(=O)N(C)C)=C2C)cc1 (centres undefined) | . | . | 101 | . | . | . | .
